Screening data from PubChem.
S100A4 MyoIIA = inhibitors of S100A4-myosin IIA peptide binding, primary screen, biochemical, fluorescence polarization, TAMRA-MyoIIA peptide | inhibition, % at 10.7 µM | 0.14% of 360,000 active | AID 652163, 2013;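 active means mean inhibition of at least 70% across replicates, with every replicate also reaching that level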
Target sequence (P26447 whole entry, looked up): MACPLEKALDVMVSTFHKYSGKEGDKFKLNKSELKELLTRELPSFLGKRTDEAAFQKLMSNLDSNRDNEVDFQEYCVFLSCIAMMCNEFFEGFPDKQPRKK
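Material: S100A4 monomer (human). Medium: Calcium-containing HEPES buffer, pH 7.2. Probe or stimulus: labelled myosin peptide probe, 5 nM. Compound dosing: one concentration per compound. Timing: polarization read 5 min after assay mix addition, stable 5–60 min. Benchmarks: DMSO as neutral control, TFP as positive control.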
ERAP1 HTS inh = human ERAP1 aminopeptidase inhibitors, primary screen, biochemical, single point, plate reader | Endoplasmic reticulum aminopeptidase 1 (Homo sapiens), Q9NZ08 | recombinant ERAP1, Leu-AMC fluorescence, 60 min | inhibition, % at 10.7 µM | 0.15% of 340,000 active | AID 652197, 2013;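 active means mean replicate inhibition of at least 30%, or all replicates individually reaching that 30% level; inactive means mean below 30% and not every replicate reaching it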
rRNA inh HTS = reduced GFP signal of wild-type E. coli, primary screen, bacterial rRNA inhibitor project, GFP/RFP fluorescence, OD600, single point | GFP signal change (wild-type ribosome), % (no concentration beside the values) | 1.6% of 350,000 active | AID 720706, 2013 | E. coli WT GFP vs humanized-ribosome RFP mutants, 24 h; hits give low values; DMSO median 0, no signal -100;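 active means significant combined selectivity score with lowered wild-type GFP, culture density cut under 30%, mutant RFP and density less affected; inactive means any of these conditions unmet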
E-selectin induc = E-selectin induction in HUVECs, primary screen, imaging, HUVEC, immunofluorescence imaging, single point; 0.37% of 260,000 active; P16581; normalized: neutral wells 0, TNF-alpha wells 100; AID 686992, 2013; activation, % at 7.58 µM;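 active means mean E-selectin-positive cell signal at least 10% of the positive control, reached in at least 60% of replicates, without over 20% cell loss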
Target sequence (P16581 whole entry, looked up): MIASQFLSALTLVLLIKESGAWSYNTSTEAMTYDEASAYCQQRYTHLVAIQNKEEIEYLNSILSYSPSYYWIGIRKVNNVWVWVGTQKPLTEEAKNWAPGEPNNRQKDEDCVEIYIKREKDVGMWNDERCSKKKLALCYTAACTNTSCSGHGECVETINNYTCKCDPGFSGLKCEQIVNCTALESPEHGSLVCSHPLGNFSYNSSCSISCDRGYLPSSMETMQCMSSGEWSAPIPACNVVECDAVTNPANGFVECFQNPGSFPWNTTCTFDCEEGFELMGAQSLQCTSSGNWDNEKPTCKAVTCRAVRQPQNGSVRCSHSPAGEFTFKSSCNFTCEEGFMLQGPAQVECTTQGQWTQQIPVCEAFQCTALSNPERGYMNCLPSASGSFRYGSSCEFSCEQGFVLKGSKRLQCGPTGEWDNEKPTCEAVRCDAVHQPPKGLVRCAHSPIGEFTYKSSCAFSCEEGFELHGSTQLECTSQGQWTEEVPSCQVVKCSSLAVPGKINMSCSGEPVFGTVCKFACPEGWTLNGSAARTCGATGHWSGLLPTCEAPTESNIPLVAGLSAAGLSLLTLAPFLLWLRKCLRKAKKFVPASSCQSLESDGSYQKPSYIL
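assay system = HUVEC, human umbilical vein endothelial cells | input = 3,000 HUVEC seeded per well | medium = EGM-2 growth medium on 0.1% gelatin-coated wells | dosing = one compound dose added by pin transfer | signal = immunofluorescence imaging | read-out basis = % PE-positive cells | control set = TNF-alpha, DMSO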
AF4-AF9 inh = inhibitors of AF4 peptide binding to AF9, primary screen, biochemical, AlphaScreen, biotin-AF4 peptide, FLAG-AF9, single point; 0.47% of 350,000 active; Protein AF-9 (Homo sapiens), P42568; inhibition, % at 10 µM; AID 651704, 2012;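 active means every replicate reaching a set inhibition limit, whatever the replicate mean, cut at about 25% in these data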
SIRT5 block = SIRT5 desuccinylase inhibitors, primary screen, biochemical, fluorescence imaging, single point, set 5 | inhibition, % at 15 µM | AID 652115, 2013 | 1.1% of 330,000 active | Purified SirT5, succinyl-peptide AMC, trypsin-coupled fluorescence; in the data active means inhibition above about 15%
Of the large screens only hits and unclear results are named; the others gave an inactive call; ! = not confirmed by another sample. Only some compounds are listed: those with a hit (about 3.4% of all), similar ones and a draw of the others.

Cc1noc(C)c1CSCC(=O)Nc1nc2ccccc2s1	rRNA inh HTS -23 (no result: E-selectin induc)
CC(C)CN(C(=O)c1cccc(S(=O)(=O)N2CCN(Cc3ccccc3)CC2)c1)C1CCS(=O)(=O)C1 (centres undefined)	AF4-AF9 inh 28
COc1ccc(NC(=O)N(C)C[C@H]2OCCCC[C@H](C)Oc3ccc(NC(=O)CCCN(C)C)cc3C(=O)N([C@H](C)CO)C[C@@H]2C)cc1	none
C[C@@H]1CN([C@H](C)CO)C(=O)c2cc(NC(=O)c3ccncc3)ccc2O[C@@H]1CN(C)C(=O)NC1CCCCC1	none (no result: E-selectin induc)
CCC1CCCCN1S(=O)(=O)c1ccc(NC(=O)c2nc(S(C)(=O)=O)ncc2Cl)cc1 (centres undefined)	rRNA inh HTS -29
CN1C(=O)c2cc(NS(C)(=O)=O)ccc2OC[C@H]2O[C@H](CC(=O)O)CC[C@H]21	none
Cc1ccccc1S(=O)(=O)N1CCCCN2[C@@H](CO)[C@H](c3ccc(-c4cccc(F)c4)cc3)[C@@H]2C1	SIRT5 block 18
O=C(Nc1ccccc1F)c1cc2c(s1)-c1ccccc1S(=O)(=O)C2	SIRT5 block 24.0 (no result: ERAP1 HTS inh)
CCn1c(SCc2nc(-c3ccc(OC)c(OC)c3)no2)nnc1-c1cccs1	rRNA inh HTS -31.8 (no result: E-selectin induc)
Cc1noc(C)c1S(=O)(=O)Nc1ccc2c(c1)C(=O)N([C@@H](C)CO)C[C@H](C)[C@@H](CN(C)S(=O)(=O)c1ccccc1)OCCCC[C@H](C)O2	none
O=C(O)c1ccc(/C=C/c2ccc3cccc(O)c3n2)cc1	none (no result: E-selectin induc)
O=C(Oc1ccc(/C=N/O)cc1)c1ccccc1Cl	rRNA inh HTS -29
O=C(Nc1nnc([C@H]2C[C@H](O)[C@@H](CO)O2)s1)Nc1cccc(Cl)c1Cl	rRNA inh HTS -25 (no result: SIRT5 block)
C[C@@H]1CCCCO[C@H](CN(C)C(=O)CCC(F)(F)F)[C@@H](C)CN([C@@H](C)CO)C(=O)c2cc(NS(C)(=O)=O)ccc2O1	none
COc1ccc(OC)c(-c2csc(NC(=O)Cc3ccccc3)n2)c1	none (no result: E-selectin induc)
C[C@H](CO)N1C[C@H](C)[C@@H](CN(C)C(=O)Nc2ccccc2)Oc2c(NS(=O)(=O)c3cccs3)cccc2C1=O	SIRT5 block 24.5
Cc1noc(C)c1NC(=O)Nc1ccc2c(c1)CC(=O)N([C@@H](C)CO)C[C@H](C)[C@@H](CN(C)S(=O)(=O)c1ccccc1)O2	E-selectin induc 49
COc1ccc(-c2cc(C(F)(F)F)nc(SCc3cccc(C(=O)O)c3)n2)cc1	rRNA inh HTS -43 (no result: E-selectin induc)
O=C(Nc1nc2ccc([N+](=O)[O-])cc2s1)c1c(F)cccc1F	none
CCC(=O)N1C[C@@H](C)[C@H](OC)CN(C)C(=O)c2ccc(NC(=O)c3ccno3)cc2OC[C@@H]1C	none (no result: SIRT5 block)
COc1cccc(S(=O)(=O)N2CCCCN3[C@H](CO)[C@H](c4ccc(-c5ccccc5)cc4)[C@@H]3C2)c1	none
O=C(Nc1ccc(F)cc1)Nc1ccc2c(c1)[C@H]1C[C@@H](CC(=O)N3CCOCC3)O[C@H](CO)[C@H]1O2	none
CCOC(=O)C1=CCN(S(=O)(=O)c2ccc(C)cc2)C1c1cccc(Br)c1 (centres undefined)	SIRT5 block 28.8
CCCCCC(=O)Nc1cc(S(=O)(=O)N2CCCCC2)ccc1N1CCCCC1	none
CCN(Cc1ccc(OC)c(F)c1)C(=O)C1CCCO1 (centres undefined)	ERAP1 HTS inh 50 (no result: E-selectin induc)
Cc1ccc(-c2n[nH]c(=S)nc2-c2ccc(C)cc2)cc1	none
O=C(NCc1cccnc1)c1ccc(COc2ccccc2Cl)o1	none (no result: E-selectin induc)
COc1ccc(CC(=O)NNC(=S)Nc2ccccc2)cc1Cl	rRNA inh HTS -27 (no result: E-selectin induc)
C[C@H](O)C#Cc1cnc2c(c1)C(=O)N([C@H](C)CO)C[C@@H](C)[C@H](CN(C)C(=O)c1ccccc1)O2	none
Cc1ccc(S(=O)(=O)Nc2ccc3c(c2)C(=O)N([C@@H](C)CO)C[C@H](C)[C@H](CN(C)S(=O)(=O)c2ccc(F)cc2)OCCCC[C@@H](C)O3)cc1	SIRT5 block 18
CC(/C=C1\SC(=S)N(CCC(=O)Nc2cccc(C(=O)O)c2)C1=O)=C\c1ccccc1	none
C[C@@H]1CN([C@@H](C)CO)C(=O)Cc2cc(NC(=O)Nc3ccc(F)cc3)ccc2O[C@H]1CN(C)Cc1ccc(C(=O)O)cc1	E-selectin induc 55
Cc1cccc(NC(=O)NCc2ccc3c(c2)cc(C)n3C)c1	E-selectin induc 56
COCCn1nnnc1C(c1cccs1)N1CCN(c2nc3ccccc3s2)CC1 (centres undefined)	rRNA inh HTS -21.9 (no result: E-selectin induc)
CC1(C(=O)NS(=O)(=O)c2ccc(Cl)cc2)CCN1C(=O)CCc1ccc(Cl)cc1Cl (centres undefined)	rRNA inh HTS -30
CO[C@H]1CN(C)C(=O)c2cc(NC(=O)Cc3ccccc3)ccc2OC[C@H](C)N(C(=O)c2ccccc2F)C[C@H]1C	none
O=C(NCC[C@@H]1CC[C@H](NC(=O)C2CCOCC2)[C@@H](CO)O1)c1ccc(F)cc1	none
COc1ccc(S(=O)(=O)Nc2cccc3c2O[C@H](CN(C)Cc2ccccc2)[C@H](C)CN([C@@H](C)CO)C3=O)cc1	none (no result: E-selectin induc)
C[C@H]1CCCCO[C@H](CN(C)Cc2ccc(C(F)(F)F)cc2)[C@@H](C)CN([C@@H](C)CO)C(=O)c2cc(NS(=O)(=O)c3ccc(F)cc3)ccc2O1	SIRT5 block 23
OC[C@@H]1[C@@H](c2ccccc2)C2(CN(Cc3cccnc3)C2)N1Cc1ccncc1	AF4-AF9 inh 26
C=CC#CC[N+]1(CC#Cc2ccccc2)CCOCC1	AF4-AF9 inh 97.2 (no result: E-selectin induc)
NCC[C@@H]1CC[C@H](NC(=O)Nc2ccc(F)cc2)[C@@H](CO)O1	none
COc1ccc2c3c([nH]c2c1)[C@H](CO)NCC31CN(S(=O)(=O)c2ccccc2)C1	none (no result: S100A4 MyoIIA, ERAP1 HTS inh, E-selectin induc, AF4-AF9 inh, SIRT5 block)
COc1ccccc1-c1nc2cc3ccccc3cc2nc1-c1ccccc1	AF4-AF9 inh 26 (no result: E-selectin induc, SIRT5 block)
COc1ccc(Cc2nnc(SCC(=O)NCc3ccco3)o2)cc1	none (no result: S100A4 MyoIIA, ERAP1 HTS inh, rRNA inh HTS, AF4-AF9 inh, SIRT5 block)
CCCNC(=O)C[C@@H]1C[C@@H]2c3cc(NS(=O)(=O)c4ccc(OC)cc4)ccc3O[C@@H]2[C@H](CO)O1	none (no result: S100A4 MyoIIA, ERAP1 HTS inh, AF4-AF9 inh, SIRT5 block)
Cc1cccc(-c2ccc([C@H]3[C@H]4CN(S(=O)(=O)c5cccc(F)c5)CC(=O)N4[C@H]3CO)cc2)c1	SIRT5 block 19
